Experimental data taken from ChEMBL document CHEMBL3632584, “Further Optimization and Evaluation of Bioavailable, Mixed-Efficacy μ-Opioid Receptor (MOR) Agonists/δ-Opioid Receptor (DOR) Antagonists: Balancing MOR and DOR Affinities” (J Med Chem, 2015).
Activity calls are given as the source filed them.

Legend:
[1] = target: Mu-type opioid receptor (Rattus norvegicus) (UniProt P33535); test: Agonist activity at rat mu-opioid receptor expressed in C6 cell membrane assessed as [35S]GTPgammaS binding for 1 hr by liquid scintillation counting analysis relative to 10 uM DAMGO; assay type: functional, cell membranes
Mu-type opioid receptor (Rattus norvegicus), sequence (P33535 whole entry): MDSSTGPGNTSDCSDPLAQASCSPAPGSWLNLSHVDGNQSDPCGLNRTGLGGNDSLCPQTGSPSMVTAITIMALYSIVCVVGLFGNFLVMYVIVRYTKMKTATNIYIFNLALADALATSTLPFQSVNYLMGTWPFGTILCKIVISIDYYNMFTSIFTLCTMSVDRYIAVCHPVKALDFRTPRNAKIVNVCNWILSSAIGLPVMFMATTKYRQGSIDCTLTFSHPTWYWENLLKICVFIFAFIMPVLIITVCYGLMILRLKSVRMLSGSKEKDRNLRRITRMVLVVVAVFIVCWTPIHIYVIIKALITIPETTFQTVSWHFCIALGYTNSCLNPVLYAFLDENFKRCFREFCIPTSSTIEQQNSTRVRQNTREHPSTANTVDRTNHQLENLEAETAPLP

[2] = target: Delta-type opioid receptor (Rattus norvegicus) (UniProt P33533); test: Agonist activity at rat delta-opioid receptor expressed in C6 cell membrane assessed as [35S]GTPgammaS binding for 1 hr by liquid scintillation counting analysis relative to 10 uM DPDPE; assay type: functional, cell membranes
Delta-type opioid receptor (Rattus norvegicus), sequence (P33533 whole entry): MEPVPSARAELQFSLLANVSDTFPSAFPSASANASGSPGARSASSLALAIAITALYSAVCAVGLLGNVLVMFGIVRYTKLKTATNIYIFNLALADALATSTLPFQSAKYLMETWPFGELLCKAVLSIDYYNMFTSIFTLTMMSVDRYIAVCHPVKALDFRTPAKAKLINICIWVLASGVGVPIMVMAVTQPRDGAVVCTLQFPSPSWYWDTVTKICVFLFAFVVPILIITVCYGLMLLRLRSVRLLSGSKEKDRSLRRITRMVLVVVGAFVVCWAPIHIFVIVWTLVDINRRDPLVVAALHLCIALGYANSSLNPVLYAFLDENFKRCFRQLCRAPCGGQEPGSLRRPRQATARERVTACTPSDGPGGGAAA

[3] = target: T1, Kappa-type opioid receptor (Homo sapiens, UniProt P41145); test: Agonist activity at human kappa-opioid receptor expressed in CHO cell membrane assessed as [35S]GTPgammaS binding for 1 hr by liquid scintillation counting analysis; assay type: functional, cell membranes
T1 sequence (P41145 whole entry): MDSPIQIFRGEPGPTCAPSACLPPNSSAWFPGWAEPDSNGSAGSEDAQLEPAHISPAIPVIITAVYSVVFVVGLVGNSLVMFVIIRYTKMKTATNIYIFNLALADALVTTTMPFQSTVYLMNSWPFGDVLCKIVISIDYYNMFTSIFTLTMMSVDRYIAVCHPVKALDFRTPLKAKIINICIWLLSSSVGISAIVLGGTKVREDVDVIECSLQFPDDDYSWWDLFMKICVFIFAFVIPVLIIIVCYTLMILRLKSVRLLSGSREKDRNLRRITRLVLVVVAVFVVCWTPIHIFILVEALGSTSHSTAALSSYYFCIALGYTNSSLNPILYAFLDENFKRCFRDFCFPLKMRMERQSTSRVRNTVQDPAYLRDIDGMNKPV

[4] = target: T2, Delta-type opioid receptor (Rattus norvegicus, UniProt P33533); test: Displacement of [3H]diprenorphine from rat delta-opioid receptor expressed in C6 cell membrane for 1 hr by liquid scintillation counting analysis; assay type: cell membranes
T2 sequence (P33533 whole entry): as the sequence (P33533 whole entry) above

[5] = target: T3, Mu-type opioid receptor (Rattus norvegicus, UniProt P33535); test: Agonist activity at rat mu-opioid receptor expressed in C6 cell membrane assessed as [35S]GTPgammaS binding for 1 hr by liquid scintillation counting analysis; assay type: functional, cell membranes
T3 sequence (P33535 whole entry): as the sequence (P33535 whole entry) above

[6] = target: T1, Kappa-type opioid receptor; test: Displacement of [3H]diprenorphine from human kappa-opioid receptor expressed in CHO cell membrane for 1 hr by liquid scintillation counting analysis; assay type: cell membranes
Procedure, shortened: (§1)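 Competition for 0.2 nM [3H]diprenorphine in membranes (20 µg protein) from C6 cells with rat MOR or DOR, or CHO cells with human KOR. 50 mM Tris-HCl pH 7.4, 1 h at room temperature, then GF/C filtration, five buffer washes, scintillation counting. Nonspecific binding set with 10 µM naloxone. Ki from logistic fit. Mean ± S.E.M., ≥3 assays in duplicate. DOR/MOR ratio taken from the Ki values.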

[7] = target: T2, Delta-type opioid receptor; test: Agonist activity at rat delta-opioid receptor expressed in C6 cell membrane assessed as [35S]GTPgammaS binding for 1 hr by liquid scintillation counting analysis; assay type: functional, cell membranes
[8] = target: T1, Kappa-type opioid receptor; test: Agonist activity at human kappa-opioid receptor expressed in CHO cell membrane assessed as [35S]GTPgammaS binding for 1 hr by liquid scintillation counting analysis relative to 10 uM U69593; assay type: functional, cell membranes
[9] = target: T3, Mu-type opioid receptor; test: Displacement of [3H]diprenorphine from rat mu-opioid receptor expressed in C6 cell membrane for 1 hr by liquid scintillation counting analysis; assay type: cell membranes
[10] = organism: Rattus norvegicus; test: Selectivity ratio, ratio of Ki for rat delta-opioid receptor to Ki for rat mu-opioid receptor; procedure, shortened: as §1
[11] = system: Mus musculus; test: Antinociceptive activity in C57BL/6 mouse assessed as tail withdrawal latency upto 10 mg/kg, ip measured after 30 mins by warm water tail withdrawal assay; assay type: functional, organism-based
[12] = system: Plasma; test: Stability in C57BL/6 mouse plasma after 30 mins; assay type: ADME, cell-free; details: 0.5 h
[13] = system: Mus musculus; test: Antinociceptive activity in C57BL/6 mouse assessed as time duration of action at 10 mg/kg, ip measured after 30 mins by warm water tail withdrawal assay; assay type: functional
Procedure, shortened: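 Male C57BL/6 mice given a single 10 mg/kg ip dose. Tail withdrawal from 50 °C water, 20 s cutoff, measured at varying times after dosing to follow duration of action. n=6.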

[14] = system: Mus musculus; test: Antinociceptive activity in C57BL/6 mouse assessed as tail withdrawal latency time at 10 mg/kg, ip measured after 30 mins by warm water tail withdrawal assay; assay type: functional
[15] = system: Mus musculus; test: Antinociceptive activity in ip dosed C57BL/6 mouse assessed as tail withdrawal latency measured 30 mins after drug challenge by warm water tail withdrawal assay; assay type: functional; details: for ED50: C57BL/6, Tail, 0.5 h
[16] = system: Mus musculus; test: Antinociceptive activity in ip dosed C57BL/6 mouse assessed as tail withdrawal latency pretreated with 1 mg/kg naltrexone for 30 mins measured 30 mins after drug challenge by warm water tail withdrawal assay; assay type: functional; details: C57BL/6, Tail
Procedure, shortened: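 Male C57BL/6 mice pretreated ip with 1 mg/kg naltrexone or saline 30 min before cumulative ip dosing to 3.2, 10 and 32 mg/kg. Tail withdrawal latency from 50 °C water, 20 s cutoff, read 30 min after each dose. ED50 from the dose-response.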

| Structure (SMILES) | Activity [1] | Activity [2] | EC50 ([3]; read-out: EC50) [nM] | Ki [4] [nM] | EC50 ([5]; read-out: EC50) [nM] | Ki [6] [nM] | EC50 ([7]; c6) | Activity [8] | Ki [9] [nM] | Ratio Ki [10] | Activity [11] | EC50 ([3]; cho) | Stability [12] | Time [13] [h] | Time [14] [s] | EC50 ([7]; read-out: EC50) [nM] | ED50 [15] [mg/kg] | EC50 ([5]; c6) | ED50 [16] [mg/kg] | Activity [15] |
| --- | --- | --- | --- | --- | --- | --- | --- | --- | --- | --- | --- | --- | --- | --- | --- | --- | --- | --- | --- | --- |
| Cc1cc(O)cc(C)c1C[C@H](N)C(=O)N[C@@H]1CCNc2ccc(Cc3cccc4ccccc34)cc21 | 93% | 15% | – | – | – | – | – | – | – | – | – | – | – | – | – | – | – | – | – | – |
| Cc1cc(O)cc(C)c1C[C@H](N)C(=O)N[C@@H]1CCNc2ccc(CC3CCCCC3)cc21 | 57% | inactive | 97 | 3.4 | 2.6 | 6.2 | Not Active | 36% | 0.043 | 79 | inactive | – | – | – | – | – | – | – | – | – |
| CC(=O)N1CC[C@@H](NC(=O)[C@@H](N)Cc2c(C)cc(O)cc2C)c2cc(Cc3cccc4ccccc34)ccc21 | 70% | inactive | – | 1.3 | 0.48 | 4.3 | Not Active | inactive | 0.06 | 22 | inactive | Not Active | Stable | – | – | – | – | – | – | – |
| Cc1cc(O)cc(C)c1C[C@H](N)C(=O)N[C@@H]1CCNc2ccc(Cc3ccccc3)cc21 | – | – | – | – | – | – | – | – | – | – | – | – | – | >1 | – | – | – | – | – | – |
| Cc1cc(O)cc(C)c1C[C@H](N)C(=O)N[C@@H]1CCNc2ccc(CC3CCc4ccccc43)cc21 (mixture of isomers) | 16% | – | 180 | 6.8 | 9 | 19 | Not Active | 52% | 0.05 | – | – | – | – | – | – | – | – | – | – | – |
| Cc1cc(O)cc(C)c1C[C@H](N)C(=O)N[C@@H]1CCNc2ccc(Cc3ccc4ccccc4c3)cc21 | 96% | inactive | – | – | – | – | – | inactive | – | – | – | – | – | – | 10 | – | – | – | – | – |
| CC(=O)N1CC[C@@H](NC(=O)[C@@H](N)Cc2c(C)cc(O)cc2C)c2cc(CC3CCCCC3)ccc21 | 70% | 26% | 240 | 0.32 | 0.61 | 8.4 | – | 33% | 0.03 | 11 | inactive | – | – | – | – | 14 | – | – | – | – |
| CN1CC[C@]23c4c5ccc(O)c4O[C@H]2[C@@H](O)C=C[C@H]3[C@H]1C5 [MORPHINE] | – | – | – | – | – | – | – | – | – | – | – | – | – | – | – | – | 4.73 | – | – | – |
| CC(=O)N1CC[C@@H](NC(=O)[C@@H](N)Cc2c(C)cc(O)cc2C)c2cc(CC3Cc4ccccc4C3)ccc21 | 84% | inactive | 610 | 0.44 | 0.56 | 12 | Not Active | 60% | 0.05 | 9 | – | – | – | – | 11 | – | – | – | – | – |
| Cc1cc(O)cc(C)c1C[C@H](N)C(=O)N[C@@H]1CCCc2ccc(Cc3cccc4ccccc34)cc21 | 58% | inactive | – | 5 | 14 | 63 | Not Active | inactive | 0.39 | 13 | inactive | Not Active | – | – | – | – | – | – | – | – |
| Cc1cc(O)cc(C)c1C[C@H](N)C(=O)N[C@@H]1CCCc2ccc(CC3CCCCC3)cc21 | inactive | inactive | 350 | 14 | – | 20 | Not Active | 25% | – | 117 | – | – | – | – | – | – | – | Not Active | – | – |
| CC(=O)N1CC[C@@H](NC(=O)[C@@H](N)Cc2c(C)cc(O)cc2C)c2cc(CC3CCc4ccccc43)ccc21 (mixture of isomers) | 39% | – | – | 0.84 | 15 | 15 | Not Active | 26% | 0.03 | – | – | – | – | – | – | – | – | – | – | – |
| Cc1cc(O)cc(C)c1C[C@H](N)C(=O)N[C@@H]1CCNc2ccc(CC3Cc4ccccc4C3)cc21 | 86% | inactive | – | – | – | – | – | 38% | – | 26 | inactive | Not Active | – | – | – | – | – | – | – | – |
| CC(=O)N1CC[C@@H](NC(=O)[C@@H](N)Cc2c(C)cc(O)cc2C)c2cc(Cc3ccc4ccccc4c3)ccc21 | 87% | inactive | – | 0.23 | 0.93 | 48 | Not Active | inactive | 0.04 | 6 | – | Not Active | Stable | >3 | – | – | 4.72 | – | 15.1 | Dose-dependent effect |
| Cc1cc(O)cc(C)c1C[C@H](N)C(=O)N[C@@H]1CCCc2ccc(Cc3ccccc3)cc21 | 64% | – | – | 4 | 2.9 | 19 | Not Active | – | 0.045 | – | – | Not Active | – | – | 14 | – | – | – | – | – |
| CC(=O)N1CC[C@@H](NC(=O)[C@@H](N)Cc2c(C)cc(O)cc2C)c2cc(Cc3ccccc3)ccc21 | 76% | 26% | > 1300 | 1.8 | 6 | 87 | – | 29% | 0.13 | 14 | inactive | – | – | – | – | 68 | – | – | – | – |
| Cc1cc(O)cc(C)c1C[C@H](N)C(=O)N[C@@H]1CCCc2ccc(Cc3ccc4ccccc4c3)cc21 | 72% | – | – | 12 | 4.4 | 92 | Not Active | – | 0.06 | – | inactive | Not Active | – | – | – | – | – | – | – | – |
